Data taken from ChEMBL document CHEMBL1152809, “Structure-activity relationships of orotidine-5'-monophosphate decarboxylase inhibitors as anticancer agents” (J Med Chem, 2009).
The source made the active and inactive calls. The rule behind the calls is not given here.

Columns and labels:
[1] = target: Orotidine 5'-phosphate decarboxylase (Methanobacterium thermoautotrophicum, UniProt O26232); experiment: Reversible inhibition of Methanobacterium thermoautotrophicum ODCase; parameters: species or system Methanothermobacter thermautotrophicus
Chain of Orotidine 5'-phosphate decarboxylase (O26232 whole entry): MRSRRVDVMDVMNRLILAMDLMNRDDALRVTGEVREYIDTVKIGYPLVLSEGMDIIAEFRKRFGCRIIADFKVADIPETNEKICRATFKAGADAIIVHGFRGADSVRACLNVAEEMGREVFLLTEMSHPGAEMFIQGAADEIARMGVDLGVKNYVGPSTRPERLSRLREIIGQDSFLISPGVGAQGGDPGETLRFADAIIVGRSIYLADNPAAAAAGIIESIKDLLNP
How it was run: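 Inhibitor levels span 0-1.0 µM up to 0-4.0 mM depending on compound. Rates from heat flow fitted to a competitive model for Ki; experiments in triplicate.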

[2] = target: T1, Uridine 5'-monophosphate synthase (Homo sapiens) (UniProt P11172); experiment: (§1) Irreversible inhibition of human ODCase
T1 sequence (whole entry): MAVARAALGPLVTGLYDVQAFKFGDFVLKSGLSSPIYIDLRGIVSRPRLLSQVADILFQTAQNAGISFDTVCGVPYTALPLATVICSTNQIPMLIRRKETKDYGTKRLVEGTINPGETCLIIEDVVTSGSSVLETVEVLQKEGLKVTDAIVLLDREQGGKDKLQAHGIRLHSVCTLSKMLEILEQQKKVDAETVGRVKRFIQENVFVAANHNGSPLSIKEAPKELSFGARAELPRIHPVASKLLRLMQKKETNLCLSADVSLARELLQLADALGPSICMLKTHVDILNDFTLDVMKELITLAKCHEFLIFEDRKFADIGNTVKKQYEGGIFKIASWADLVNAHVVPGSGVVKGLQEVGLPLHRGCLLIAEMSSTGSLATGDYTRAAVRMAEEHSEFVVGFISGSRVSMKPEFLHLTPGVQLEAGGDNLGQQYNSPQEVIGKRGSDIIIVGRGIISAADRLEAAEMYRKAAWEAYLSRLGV

[3] = target: T2, Uridine 5'-monophosphate synthase (Homo sapiens, UniProt P11172); experiment: as §1
T2 sequence (P11172 whole entry): T1 sequence (whole entry)

[4] = target: T2, Uridine 5'-monophosphate synthase; experiment: Reversible inhibition of human ODCase
How it was run: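 Human ODCase at 60 nM in 50 mM Tris, 1 mM DTT, assayed by ITC at 37 °C. Enzyme mixed with inhibitor (stocks in 50 mM Tris pH 7.5) and the reaction started with OMP, 15 or 20 µM final. Inhibitor ranges from 0-1.0 µM up to 0-500 µM. Ki from direct fit of decarboxylation rates; triplicates.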

[5] = Antitumor activity against human LOX cells after 3 days by WST1 assay; assay type: functional, cell-based; conditions: 72 h
How it was run: (§2)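 Cell lines grown in Iscove's MDM with 5% FCS, 50 µM 2-mercaptoethanol, penicillin and streptomycin; suspension lines kept at 0.5-1.5 × 10^6 cells/mL, adherent lines subconfluent. Cells seeded in triplicate at 10^4 cells/100 µL. Compounds were dissolved in water and added immediately at 0 to 100 µM final. WST.1 read at 440 nm on day 3; IC50 taken from OD versus concentration plots.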

[6] = Antitumor activity against human OCI-AML1 cells after 3 days by WST1 assay; assay type: functional, cell-based; conditions: ML1, 72 h; how it was run: as §2
[7] = tested on: ML1; experiment: Induction of apoptosis in human OCI-AML1 cells by […]/propidium iodide staining assay; assay type: functional, cell-based
How it was run: (§3)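 Cells seeded in duplicate at 10^5 cells/mL; inhibitors added straight after seeding at 4 µM final, water in control wells. Cells harvested every 24 h, washed in PBS, stained with Annexin V/propidium iodide (1:200) and analysed by FACS; apoptotic cells scored as Annexin V+/PI-, necrotic as Annexin V+/PI+.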

[8] = tested on: T47D; experiment: Antitumor activity against human T47D cells up to 50 uM after 3 days by WST1 assay; assay type: functional, cell-based; how it was run: as §2
[9] = tested on: PC-3; experiment: Antitumor activity against human PC3 cells up to 50 uM after 3 days by WST1 assay; assay type: functional, cell-based; how it was run: as §2
[10] = Antitumor activity against human MDA468 cells after 3 days by WST1 assay; assay type: functional, cell-based; conditions: MDA-MB-468, 72 h; how it was run: as §2
[11] = tested on: OCI-AML2; experiment: Antitumor activity against human OCI-AML2 cells after 3 days by WST1 assay; assay type: functional, cell-based; conditions: OCI-AML2, 72 h; how it was run: as §2
[12] = species: Homo sapiens; experiment: Induction of apoptosis in human OCI-My 2 cells 4 uM by […]/propidium iodide staining assay; assay type: functional, cell-based; how it was run: as §3
[13] = Antitumor activity against human OCI-LY7 cells after 3 days by WST1 assay; assay type: functional, cell-based; conditions: OCI-Ly7, 72 h; how it was run: as §2
[14] = tested on: Hs-578T; experiment: Antitumor activity against human Hs 578T cells up to 50 uM after 3 days by WST1 assay; assay type: functional, cell-based; how it was run: as §2
[15] = tested on: OCI-Ly7; experiment: Induction of apoptosis in human OCI-LY7 cells 4 uM by […]/propidium iodide staining assay; assay type: functional, cell-based; how it was run: as §3
[16] = Antitumor activity against human SKW3 cells after 3 days by WST1 assay; assay type: functional, cell-based; conditions: SKW3, 72 h; how it was run: as §2
[17] = tested on: SNB-19; experiment: Antitumor activity against human SNB19 cells up to 50 uM after 3 days by WST1 assay; assay type: functional, cell-based; how it was run: as §2
[18] = tested on: SKW3; experiment: Induction of apoptosis in human SKW3 cells at 4 uM by annexin V/propidium iodide staining assay
[19] = Antitumor activity against human OCI-My 2 cells after 3 days by WST1 assay; assay type: functional, cell-based; conditions: 72 h; how it was run: as §2
[20] = Cytotoxicity against human CCD-967 cells up to 50 uM after 3 days by WST1 assay; assay type: cell-based; conditions: ccd-967, 72 h
How it was run: (§4)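 Cells grown in Iscove's MDM with 5% FCS, 50 µM 2-mercaptoethanol and antibiotics, kept subconfluent if adherent. Seeded in triplicate at 10^4 cells/100 µL with compounds (in water) added at once, 0 to 100 µM final. WST.1 formazan read at 440 nm on day 3; IC50 from OD versus concentration.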

[21] = tested on: MCF7; experiment: Antitumor activity against human MCF7 cells after 3 days by WST1 assay; assay type: functional, cell-based; conditions: MCF7, 72 h; how it was run: as §2
[22] = tested on: OVCAR-4; experiment: Antitumor activity against human OVCAR4 cells after 3 days by WST1 assay; assay type: functional, cell-based; conditions: OVCAR-4, 72 h; how it was run: as §2
[23] = Cytotoxicity against human CCD-967 cells up to 4 uM after 3 days by WST1 assay; assay type: cell-based; conditions: ccd-967, 72 h; how it was run: as §4
[24] = tested on: COLO 205; experiment: Antitumor activity against human COLO205 cells after 3 days by WST1 assay; assay type: functional, cell-based; conditions: COLO 205, 72 h; how it was run: as §2
[25] = tested on: PBMC; experiment: Cytotoxicity against human PBMC cells by WST1 assay; assay type: cell-based
How it was run: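 Donor PBMCs isolated on Ficoll-Hypaque from blood diluted 1:1 in PBS, washed twice in PBS and stimulated with 3 µg/mL concanavalin A. Seeded in triplicate at 10^5 cells/100 µL; compounds in water added immediately, 0-100 µM final. WST.1 absorbance at 440 nm on day 3; IC50 from OD versus concentration plots.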

[26] = tested on: SNB-19; experiment: Antitumor activity against human SNB19 cells up to 4 uM after 3 days by WST1 assay; assay type: functional, cell-based; how it was run: as §2
[27] = tested on: Hs-578T; experiment: Antitumor activity against human Hs 578T cells up to 4 uM after 3 days by WST1 assay; assay type: functional, cell-based; how it was run: as §2
[28] = tested on: T47D; experiment: Antitumor activity against human T47D cells up to 4 uM after 3 days by WST1 assay; assay type: functional, cell-based; how it was run: as §2
[29] = tested on: Methanothermobacter thermautotrophicus; experiment: (§5) Irreversible inhibition of Methanobacterium thermoautotrophicum ODCase
[30] = as §5; parameters: species or system Methanothermobacter thermautotrophicus
[31] = tested on: MCF7; experiment: Antitumor activity against human MCF7 cells up to 50 uM after 3 days by WST1 assay; assay type: functional, cell-based; how it was run: as §2
[32] = tested on: MDA-MB-468; experiment: Antitumor activity against human MDA468 cells up to 50 uM after 3 days by WST1 assay; assay type: functional, cell-based; how it was run: as §2

SMILES	Ki [1] [nM]	IC50 [11] [nM]	IC50 [21] [nM]	IC50 [22] [nM]	IC50 [24] [nM]	IC50 [5] [nM]	IC50 [6] [nM]	Activity [8]	Activity [9]	IC50 [10] [nM]	IC50 [13] [nM]	Activity [14]	IC50 [16] [nM]	Activity [17]	IC50 [19] [nM]	Activity [20]	other results
[N-]=[N+]=Nc1c(F)c(=O)[nH]c(=O)n1[C@@H]1O[C@H](COP(=O)(O)O)[C@@H](O)[C@H]1O	360	–	–	–	–	–	–	–	–	–	–	–	–	–	–	–	Kinact [2]: 41 h⁻¹; Ki [3]: 18200 nM
O=c1[nH]c(=O)n([C@@H]2O[C@H](COP(=O)(O)O)[C@@H](O)[C@H]2O)cc1F	645000	–	–	–	–	–	–	–	–	–	–	–	–	–	–	–	Ki [4]: 98000 nM
CCc1c(F)c(=O)[nH]c(=O)n1[C@@H]1O[C@H](COP(=O)(O)O)[C@@H](O)[C@H]1O	29000	–	–	–	–	–	–	–	–	–	–	–	–	–	–	–	Ki [4]: 350 nM
[N-]=[N+]=Nc1cc(=O)[nH]c(=O)n1[C@@H]1O[C@H](COP(=O)(O)O)[C@@H](O)[C@H]1O	200	–	–	–	–	–	–	–	–	–	–	–	–	–	–	–	Kinact [29]: 61.2 h⁻¹; Ki [30]: 600 nM
O=c1[nH]c(=O)n([C@@H]2O[C@H](COP(=O)(O)O)[C@@H](O)[C@H]2O)c(I)c1F	–	–	–	–	–	–	–	–	–	–	–	–	–	–	–	–	Kinact [2]: 158 h⁻¹; Ki [3]: 1100 nM
Nc1c(F)c(=O)[nH]c(=O)n1[C@@H]1O[C@H](COP(=O)(O)O)[C@@H](O)[C@H]1O	11400	–	–	–	–	–	–	–	–	–	–	–	–	–	–	–	Ki [4]: 16600 nM

Now from value to compound, other results behind:

Ki [1] [nM]	IC50 [11] [nM]	IC50 [21] [nM]	IC50 [22] [nM]	IC50 [24] [nM]	SMILES	IC50 [5] [nM]	IC50 [6] [nM]	Activity [8]	Activity [9]	IC50 [10] [nM]	IC50 [13] [nM]	Activity [14]	IC50 [16] [nM]	Activity [17]	IC50 [19] [nM]	Activity [20]	other results
–	700	23700	–	–	O=Cc1c(F)c(=O)[nH]c(=O)n1[C@@H]1O[C@H](CO)[C@@H](O)[C@H]1O	400	300	inactive	inactive	1900	600	inactive	300	inactive	400	Not Active	Activity [7]: Active; Activity [12]: Active; Activity [15]: Active; Activity [18]: Active
–	700	1000	1500	3800	[N-]=[N+]=Nc1c(F)c(=O)[nH]c(=O)n1[C@@H]1O[C@H](CO)[C@@H](O)[C@H]1O	2300	600	–	–	1800	700	–	400	–	600	–	Activity [7]: Active; Activity [23]: Not Active; Activity [12]: Active; IC50 [25]: > 10000 nM; Activity [26]: inactive; Activity [15]: Active; Activity [27]: inactive; Activity [18]: Active; Activity [28]: inactive
–	900	1400	2000	3300	Nc1c(F)c(=O)[nH]c(=O)n1[C@@H]1O[C@H](CO)[C@@H](O)[C@H]1O	3400	700	–	–	2600	1300	–	600	–	900	–	Activity [7]: Active; Activity [23]: Not Active; Activity [12]: Active; IC50 [25]: > 10000 nM; Activity [26]: inactive; Activity [15]: Active; Activity [27]: inactive; Activity [18]: Active; Activity [28]: inactive
–	> 50000	> 50000	> 50000	> 50000	COC(=O)c1cc(=O)[nH]c(=O)n1[C@@H]1O[C@H](CO)[C@@H](O)[C@H]1O	> 50000	> 50000	inactive	inactive	> 50000	> 50000	inactive	> 50000	inactive	42300	Not Active	Activity [31]: inactive; Activity [32]: inactive
–	> 50000	> 50000	> 50000	> 50000	Cc1cc(=O)[nH]c(=O)n1[C@@H]1O[C@H](CO)[C@@H](O)[C@H]1O	> 50000	> 50000	inactive	inactive	> 50000	> 50000	inactive	> 50000	inactive	> 50000	Not Active	Activity [31]: inactive; Activity [32]: inactive
–	> 50000	> 50000	> 50000	> 50000	N#Cc1cc(=O)[nH]c(=O)n1[C@@H]1O[C@H](CO)[C@@H](O)[C@H]1O	> 50000	> 50000	inactive	inactive	> 50000	> 50000	inactive	> 50000	inactive	> 50000	Not Active	Activity [31]: inactive; Activity [32]: inactive
